“And” between values parts separate entries of the source, which are not always exact repeats. Identical values can stand only once.
Test system: U2OS
Assay: Multiplex assay against U2OS
Type: toxicity, cell-based
Conditions: human
How it was run: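 Values for tubulin, mitochondrial-mass and membrane-permeability phenotypes are per cents of cells with healthy nuclei. These cells were identified by CellPathfinder machine-learning gating of live cells that had been stained at seeding with Hoechst33342, BioTracker Green Microtubule Cytoskeleton Dye, MitoTracker Red and Annexin V Alexa Fluor 680 and imaged on a CQ1 microscope at 37°C and 5% CO2 after compound addition. The gating first set Hoechst high-intensity objects apart from normal cells, then split normal cells into healthy, pyknosed or fragmented nuclei, and pyknosed cells into mitotic or apoptotic.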

[1] = 12 h, 1 µM, compound concentration 1 uM
[2] = 12 h, 10 µM, compound concentration 10 uM
[3] = 24 h, 1 µM, compound concentration 1 uM
[4] = 24 h, 10 µM, compound concentration 10 uM
[5] = 48 h, 1 µM, compound concentration 1 uM
[6] = 48 h, 10 µM, compound concentration 10 uM

## CCCCCN1C(=O)C2(COc3cc4c(cc32)OCO4)c2ccccc21 (stereo not drawn)
[1]
  Population Apoptotic (%): 29.41% and 64%
  Population Fragmented Nuclei (%): 1.7% and 1.92%
  Population Healthy Nuclei (%): 87.47% and 82.05%
  Population Hoechst High Intensity Objects (%): 0%
  Population Membrane Permeable-Phenotype (%): 0.49% and 3.91%
  Population Mitochondria Different-Phenotype (%): 0.24% and 7.81%
  Population Mitotic Cells (%): 70.59% and 36%
  Population Normal (%): 100%
  Population Pyknosed Nuclei (%): 10.83% and 16.03%
  Population Tubulin-Different-Phenotype (%): 0.49% and 0%
[2]
  Population Apoptotic (%): 35.71% and 31.82%
  Population Fragmented Nuclei (%): 1.52% and 0%
  Population Healthy Nuclei (%): 91.37% and 84.93%
  Population Hoechst High Intensity Objects (%): 0%
  Population Membrane Permeable-Phenotype (%): 1.94% and 4.84%
  Population Mitotic Cells (%): 64.29% and 68.18%
  Population Normal (%): 100%
  Population Pyknosed Nuclei (%): 7.11% and 15.07%
  Population Tubulin-Different-Phenotype (%): 2.22% and 2.42%
  Total Cell Count: 394 and 146
[3]
  Population Apoptotic (%): 41.07% and 40%
  Population Fragmented Nuclei (%): 1.74% and 2.44%
  Population Healthy Nuclei (%): 89.42% and 80.49%
  Population Hoechst High Intensity Objects (%): 0%
  Population Membrane Permeable-Phenotype (%): 0.88% and 2.42%
  Population Mitochondria Different-Phenotype (%): 0% and 7.27%
  Population Mitotic Cells (%): 58.93% and 60%
  Population Normal (%): 100%
  Population Pyknosed Nuclei (%): 8.85% and 17.07%
  Population Tubulin-Different-Phenotype (%): 0.18% and 1.82%
[4]
  Population Apoptotic (%): 23.33% and 32.14%
  Population Fragmented Nuclei (%): 2.09% and 1.2%
  Population Healthy Nuclei (%): 86.5% and 81.93%
  Population Hoechst High Intensity Objects (%): 0%
  Population Membrane Permeable-Phenotype (%): 1.1% and 8.09%
  Population Mitotic Cells (%): 76.67% and 67.86%
  Population Normal (%): 100%
  Population Pyknosed Nuclei (%): 11.41% and 16.87%
  Population Tubulin-Different-Phenotype (%): 2.42% and 3.68%
[5]
  Population Apoptotic (%): 40.17% and 47.5%
  Population Fragmented Nuclei (%): 3.56% and 1.97%
  Population Healthy Nuclei (%): 86.74% and 86.8%
  Population Hoechst High Intensity Objects (%): 0%
  Population Membrane Permeable-Phenotype (%): 0.86% and 1.29%
  Population Mitochondria Different-Phenotype (%): 0% and 3.56%
  Population Mitotic Cells (%): 59.83% and 52.5%
  Population Normal (%): 100%
  Population Pyknosed Nuclei (%): 9.69% and 11.24%
  Population Tubulin-Different-Phenotype (%): 0.38% and 0.97%
[6]
  Population Apoptotic (%): 41.89% and 71.05%
  Population Fragmented Nuclei (%): 2.63% and 1.47%
  Population Healthy Nuclei (%): 89.58% and 84.56%
  Population Hoechst High Intensity Objects (%): 0%
  Population Membrane Permeable-Phenotype (%): 0.71% and 3.91%
  Population Mitotic Cells (%): 58.11% and 28.95%
  Population Normal (%): 100%
  Population Pyknosed Nuclei (%): 7.79% and 13.97%
  Population Tubulin-Different-Phenotype (%): 1.29% and 1.74%

Reference: ChEMBL document CHEMBL5724801, “EUbOPEN Chemogenomics Library - Multiplex” (2024)
